In brackets after ≈: the same amount, converted by molar mass.
How the values were obtained:
5‐LO [1] = conditions: cited from earlier work
[2] = system: LTB4 production in human whole blood; test: LTB4 production in human whole blood in vitro; assay type: cell-based; conditions: read-out: IC50, inhibition of LTB4 production
logD = assay type: physicochemical; conditions: pH 7.4
[3] = Human plasma protein binding; assay type: in vitro ADME
Caco‐2 = test: Caco-2 permeability and efflux; assay type: in vitro ADME
[4] = Solubility of amorphous and crystalline form; assay type: physicochemical; conditions: amorphous
[5] = system: cytochrome P450 (CYP)3A4 and CYP3A5; test: In vitro metabolism studies; assay type: in vitro ADME
[6] = Pharmacokinetics, single ascending dose; assay type: in vivo, human; conditions: for AUC / CL/F / CLR / t½ / Cmax: geometric mean (%CV); for Tmax: median (range)
Procedure, shortened: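 Fasted (10 h overnight) healthy men received single oral doses of amorphous suspension, n = 6 per dose. K₂EDTA plasma and pooled urine were assayed by LC-MS/MS with a ¹³C₆-labelled internal standard (validated 1–1,000 nmol/L plasma, 20–20,000 nmol/L urine). Noncompartmental analysis used log-linear trapezoidal AUC extrapolated to infinity; CL/F = dose/AUC; CLR = amount excreted unchanged/AUC.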

[7] = Pharmacokinetics, multiple ascending dose; assay type: in vivo, human
Procedure, shortened: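 Amorphous oral suspension was given once daily for 10 days to fasted healthy men (n = 6 per dose), with intensive sampling on days 1 and 10. K₂EDTA plasma and urine were measured by LC-MS/MS with a ¹³C₆-labelled internal standard (validated 1–1,000 nmol/L plasma, 20–20,000 nmol/L urine). Noncompartmental analysis on actual times; CL/F = dose/AUC; CLR = amount excreted unchanged/AUC.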

[8] = system: ex vivo calcium ionophore stimulated LTB4 production in whole blood; set-up: species or system human
Procedure, shortened: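 Lithium-heparin blood was drawn from dosed subjects 24 h before and just before dosing, then at set times after (SAD to 48 h; MAD daily predose and after last dose). Blood aliquots were stimulated in duplicate with 30 μM calcium ionophore A23187 or DMSO at 37°C, 100 rpm, for 30 min, then stopped on ice with EGTA. LTB₄ in plasma was measured by supported liquid extraction LC-MS/MS, against a baseline of the mean day 1/predose value.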

[9] = Clinical safety and tolerability in healthy subjects; assay type: in vivo, human; conditions: for subjects reporting headache: active drug
Procedure, shortened: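 Healthy men aged 18–50 (BMI 18–30 kg/m², 50–100 kg), randomized, single-blind, placebo-controlled. SAD: single oral suspension doses of 25–1,200 mg, with sentinel pairs reviewed to 24 h. MAD: 60–600 mg once daily for 10 days. Vital signs, ECG, telemetry, clinical laboratory tests and adverse events were recorded before and after dosing and at follow-up 7–10 days post final dose.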

[10] = Human intestinal Ussing chamber metabolism; assay type: in vitro ADME; conditions: data not shown
5‐LO [11] = conditions: at‐risk patients with CAD ref 15; cited from earlier work
[12] = 60 mg OD, day 10, geometric mean (%CV)
[13] = 180 mg OD, day 1, geometric mean (%CV)
[14] = 180 mg OD, day 10, geometric mean (%CV)
[15] = 360 mg OD, day 1, geometric mean (%CV)
[16] = 360 mg OD, day 10, geometric mean (%CV)
[17] = 600 mg OD, day 1, geometric mean (%CV)
[18] = 600 mg OD, day 10, geometric mean (%CV)

For `C[C@H](C#Cc1ccc(Cc2ccc(F)cc2)s1)N(O)C(N)=O` [VIA‐2291, Atreleuton], the “ex vivo stimulated LTB4 production” value (5‐LO [1]; patients with ACS ref 13) is given as “reduced”, the noncalcified plaque volume (5‐LO [1]; patients with ACS ref 13) is given as “reduced” and the “left ventricular ejection fraction” value (5‐LO [1]; patients with ACS, dose dependent ref 13, 14) is given as “improved”.
For `Cc1cc(-c2ccc(C(=O)[C@@H]3CCCC[C@H]3C(=O)Nc3cnn4c3C(=O)NCC4)cc2)n[nH]1` [AZD5718], the IC50 [2] was 0.039 µM, the logD (logD) was 2.9 and the “human plasma protein binding” value [3] was 95.7%. For the same molecule, the Papp (Caco‐2) was 24 10^−6 cm/s, the efflux ratio (Caco‐2) was 7.4 and the solubility [4] was 20 µM (≈ 8.93 µg/mL). For the same molecule, the “CYP‐isoforms involved in the metabolism” value [5] was “(CYP)3A4 and CYP3A5”, the AUC ([6]; 25 mg single dose) was 376.3 (38.1) nmol*h/L and the CL/F ([6]; 25 mg single dose) was 148.8 (38.1) L/h. For the same molecule, the CLR ([6]; 25 mg single dose) was 0.68 (39.4) L/h, the t½ ([6]; 25 mg single dose) was 10.3 (51.0) h and the Tmax ([6]; 25 mg single dose) was 3.0 (1.0–6.0) h. The AUC ([6]; 50 mg single dose) was 727.0 (15.4) nmol*h/L, the CL/F ([6]; 50 mg single dose) was 153.9 (15.4) L/h and the CLR ([6]; 50 mg single dose) was 0.62 (14.7) L/h. The Cmax ([6]; 50 mg single dose) was 0.0816 µM, the t½ ([6]; 50 mg single dose) was 12.5 (33.3) h and the Tmax ([6]; 50 mg single dose) was 1.0 (1.0–3.0) h. The AUC ([6]; 100 mg single dose) was 1,441 (45.3) nmol*h/L, the CL/F ([6]; 100 mg single dose) was 155.6 (45.3) L/h and the CLR ([6]; 100 mg single dose) was 0.66 (41.0) L/h. The Cmax ([6]; 100 mg single dose) was 0.17 µM, the t½ ([6]; 100 mg single dose) was 12.7 (35.7) h and the Tmax ([6]; 100 mg single dose) was 1.0 (0.5–3.0) h. For the same molecule, the AUC ([6]; 300 mg single dose) was 8,462 (20.1) nmol*h/L, the CL/F ([6]; 300 mg single dose) was 79.4 (20.1) L/h and the CLR ([6]; 300 mg single dose) was 0.67 (23.7) L/h. The Cmax ([6]; 300 mg single dose) was 2.36 µM, the t½ ([6]; 300 mg single dose) was 13.7 (43.9) h and the Tmax ([6]; 300 mg single dose) was 1.0 (0.5–1.0) h. For the same molecule, the AUC ([6]; 600 mg single dose) was 18,810 (42.1) nmol*h/L, the CL/F ([6]; 600 mg single dose) was 71.5 (42.1) L/h and the CLR ([6]; 600 mg single dose) was 0.70 (15.4) L/h. For the same molecule, the Cmax ([6]; 600 mg single dose) was 5.05 µM, the t½ ([6]; 600 mg single dose) was 11.4 (18.0) h and the Tmax ([6]; 600 mg single dose) was 1.0 (1.0–2.0) h. The AUC ([6]; 1,200 mg single dose) was 35,840 (33.8) nmol*h/L, the CL/F ([6]; 1,200 mg single dose) was 75.0 (33.8) L/h and the CLR ([6]; 1,200 mg single dose) was 0.62 (12.1) L/h. For the same molecule, the Cmax ([6]; 1,200 mg single dose) was 6.88 µM, the t½ ([6]; 1,200 mg single dose) was 10.3 (19.0) h and the Tmax ([6]; 1,200 mg single dose) was 1.5 (1.0–2.0) h. The “relative bioavailability of the crystalline formulation compared with the amorphous formulation” value ([6]; SAD, oral suspensions, results not presented) was “much lower”, the “mean terminal half‐life” value ([6]; after single dose administration and at steady state, all doses) was 10 to 12 h and the “dose‐linearity of exposure” value ([6]; single and multiple administration, except Ctrough in the MAD) was “more than dose proportional increase in exposure”. The “median Tmax” value ([6]; single and multiple dose, amorphous suspension, fasted) was roughly 1 h, the “renal clearance as share of total oral clearance” value ([6]; unchanged drug in urine) was roughly 1% and the AUCτ ([7]; 60 mg OD, day 1, geometric mean (%CV)) was 1,018 (22.4) nmol*h/L. For the same molecule, the Tmax ([7]; 60 mg OD, day 1, median (range)) was 0.8 (0.5–2.0) h, the Cmax ([7]; 60 mg OD, day 1, oral amorphous suspension, N = 6, geometric mean (%CV)) was 0.167 µM and the AUCτ [7, 12] was 1,386 (27.4) nmol*h/L. For the same molecule, the CL/F [7, 12] was 96.9 (27.4) L/h, the CLR [7, 12] was 0.64 (16.0) L/h and the Cmax [7, 12] was 0.22 µM. The t½ [7, 12] was 11.6 (6.7) h, the Tmax ([7]; 60 mg OD, day 10, median (range)) was 0.5 (0.5–1.0) h and the AUCτ [7, 13] was 3,732 (41.2) nmol*h/L. The Cmax [7, 13] was 0.847 µM, the Tmax ([7]; 180 mg OD, day 1, median (range)) was 1.0 (1.0–1.0) h and the AUCτ [7, 14] was 5,128 (46.9) nmol*h/L. The CL/F [7, 14] was 78.6 (46.9) L/h, the CLR [7, 14] was 0.75 (16.0) L/h and the Cmax [7, 14] was 1.24 µM. The t½ [7, 14] was 11.2 (13.0) h, the Tmax ([7]; 180 mg OD, day 10, median (range)) was 1.0 (1.0–1.0) h and the AUCτ [7, 15] was 10,350 (28.8) nmol*h/L. The Cmax [7, 15] was 2.56 µM, the Tmax ([7]; 360 mg OD, day 1, median (range)) was 1.0 (1.0–2.0) h and the AUCτ [7, 16] was 12,760 (31.0) nmol*h/L. For the same molecule, the CL/F [7, 16] was 63.1 (31.0) L/h, the CLR [7, 16] was 0.99 (5.2) L/h and the Cmax [7, 16] was 3.21 µM. The t½ [7, 16] was 9.1 (10.7) h, the Tmax ([7]; 360 mg OD, day 10, median (range)) was 1.0 (1.0–1.0) h and the AUCτ [7, 17] was 16,290 (48.6) nmol*h/L. For the same molecule, the Cmax [7, 17] was 4.93 µM, the Tmax ([7]; 600 mg OD, day 1, median (range)) was 1.0 (1.0–1.0) h and the AUCτ [7, 18] was 23,170 (47.4) nmol*h/L. The CL/F [7, 18] was 58.0 (47.4) L/h, the CLR [7, 18] was 0.72 (23.3) L/h and the Cmax [7, 18] was 5.69 µM. The t½ [7, 18] was 9.9 (29.2) h, the Tmax ([7]; 600 mg OD, day 10, median (range)) was 1.5 (1.0–3.0) h and the “accumulation on repeated dosing” value ([7]; Ctrough, once daily dosing) was “small accumulation”. For the same molecule, the “time to steady state” value ([7]; repeated once daily dosing, Ctrough, visual inspection) was roughly 3 days, the “LTB4 production inhibition throughout the day” value ([8]; MAD, 180, 360, and 600 mg doses, last day of repeated dosing) was greater than 80% and the “mean LTB4 inhibition throughout the whole day” value ([8]; SAD, single doses of 300–1,200 mg) was greater than 80%. For the same molecule, the “fold lower IC50 for ex vivo stimulated LTB4 inhibition” value ([8]; compared with both AM103 and VIA2291) was roughly 100 fold, the “subjects experiencing an AE on active drug” value ([9]; MAD study) was 10 subjects and the subjects reporting headache ([9]; MAD study) was “five”. For the same molecule, the serious adverse events ([9]; SAD 25–1,200 mg and MAD 60–600 mg) was “no serious adverse events”, the “safety and tolerability findings” value ([9]; SAD and MAD, healthy subjects) was “No clinically relevant safety and tolerability findings” and the “subjects experiencing an AE on active drug” value ([9]; SAD study) was 17 subjects. The subjects reporting headache ([9]; SAD study) was “three”, the maximal tolerated dose ([9]; up to 1,200 mg single, 600 mg OD for 10 days) was “not established” and the metabolism kinetics [10] was “saturable metabolism”.
For `CC(c1cc2ccccc2s1)N(O)C(N)=O` (centres unmarked) [zileuton], the “flow‐mediated dilation in the brachial artery” value (5‐LO [11]) is listed as “improved” and the “leukotriene production in blood” value (5‐LO [11]) is listed as “inhibited”.
